Laboratory results taken from ChEMBL document CHEMBL3351900, “Conjugation of a nonspecific antiviral sapogenin with a specific HIV fusion inhibitor: a promising strategy for discovering new antiviral therapeutics” (J Med Chem, 2014).
Values after ≈ are worked out from the molar mass of the structure shown. Active and inactive are the calls of the source. The rule behind the calls is not given here. Square brackets hold non-standard residues; d marks the D form. Peptide text beside a SMILES is read from it. * marks the point of attachment. X1 = C=CCOC(=O)[C@]12CC[C@@H](C(=C)C)[C@@H]1[C@H]1CC[C@@H]3[C@@]4(C)CC[C@H](OC(=O)CCc5cn(CC(=O)*)nn5)C(C)(C)[C@@H]4CC[C@@]3(C)[C@]1(C)CC2; X2 = C=CCOC(=O)[C@]12CCC(C)(C)C[C@H]1C1=CC[C@@H]3[C@@]4(C)CC[C@H](OC(=O)CCc5cn(CC(=O)*)nn5)C(C)(C)[C@@H]4CC[C@@]3(C)[C@]1(C)CC2; X11 = CCCc1cn(CC(=O)*)nn1; βAla = NCCC(=O)O

Key:
[1] = test system: Human immunodeficiency virus 1; assay: Antiviral activity against HIV1 3B infected in human MT2 cells assessed as inhibition of viral entry compound treated at 200 nM at 6 hrs post infection measured 3 to 4 days post infection by time-of-addition assay
[2] = Solubility of the compound in pure water by UV spectrophotometry; format: physicochemical
How it was run: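 About 1 mg of peptide dissolved in 10 μL water or PBS and centrifuged. Supernatant concentration of the tyrosine-containing conjugate determined from UV absorbance at 280 nm.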

[3] = test system: Human immunodeficiency virus 1; assay: Antiviral activity against HIV1 3B infected in human MT2 cells assessed as inhibition of viral p24 antigen production by ELISA; format: functional, organism-based; conditions: Human immunodeficiency virus 1, 3B
How it was run: (§1)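 MT-2 cells (1 × 10⁴) infected with 100 TCID₅₀ virus with or without peptides at graded concentrations. Culture supernatants collected on day 4 postinfection; p24 antigen quantified by ELISA. Percent inhibition and EC₅₀ calculated; tested in triplicate, mean ± standard deviation.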

[4] = Cytotoxicity against human MT2 cells after 4 days by XTT assay; format: cell-based
How it was run: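 MT-2 cells (5 × 10⁵/mL) mixed with equal volumes of graded conjugate concentrations and held at 37 °C for 4 days. XTT (1 mg/mL) with 0.02 μM phenazine methosulfate added for 4 h, then A450 read. CC50 calculated from the dose–response.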

[5] = test system: Human immunodeficiency virus 1; assay: Antiviral activity against HIV1 BaL infected in human […] cells assessed as inhibition of viral replication; format: functional, organism-based; conditions: Human immunodeficiency virus 1, BaL
How it was run: as §1

[6] = Selectivity index, ratio of CC50 for human MT2 cells to EC50 for HIV1 3B infected in human MT2 cells; format: toxicity, cell-based; conditions: read-out: Ratio CC50/EC50
[7] = target: GP41 (Human immunodeficiency virus 1) (UniProt Q76270); assay: Inhibition of HIV1 gp41 NHR assessed as inhibition of 6HB formation by FRET assay
How it was run: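 FRET competition assay. A bpy-labelled 31-mer NHR pocket peptide is trimerized by Fe(II) into env2.0, which quenches the Lucifer-yellow-tagged CP2 probe. Displacement of the probe raises fluorescence. Used 7 μM binding sites (three per trimer) and 1 μM CP2-LY.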

[8] = test system: Human immunodeficiency virus 1; assay: Antiviral activity against T20-sensitive HIV1 NL4-3 harboring gp41 D36G mutant infected in human MT2 cells; format: functional, organism-based
How it was run: as §1

[9] = test system: Human immunodeficiency virus 1; assay: Antiviral activity against T20-resistant HIV1 NL4-3 harboring gp41 D36G/V38A mutant infected in human MT2 cells; format: functional, organism-based
How it was run: as §1

[10] = test system: Human immunodeficiency virus 1; assay: Antiviral activity against T20-resistant HIV1 NL4-3 harboring gp41 D36G/V38A/N42D mutant infected in human MT2 cells; format: functional, organism-based
How it was run: as §1

[11] = test system: Human immunodeficiency virus 1; assay: Antiviral activity against T20-resistant HIV1 NL4-3 harboring gp41 D36G/N42T/N43K mutant infected in human MT2 cells; format: functional, organism-based
How it was run: as §1

[12] = test system: Human immunodeficiency virus 1; assay: Antiviral activity against T20-resistant HIV1 NL4-3 harboring gp41 D36G/V38E/N42S mutant infected in human MT2 cells; format: functional, organism-based
How it was run: as §1

[13] = test system: Human immunodeficiency virus 1; assay: Antiviral activity against T20-resistant HIV1 NL4-3 harboring gp41 D36G/V38A/N42T mutant infected in human MT2 cells; format: functional, organism-based
How it was run: as §1

[14] = test system: Human immunodeficiency virus 1; assay: Ratio of EC50 for T20-resistant HIV1 NL4-3 harboring gp41 D36G/V38A mutant infected in human MT2 cells to EC50 for T20-sensitive HIV1 NL4-3 harboring gp41 D36G mutant infected in human MT2 cells; format: functional
How it was run: (§2)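 MT-2 cells (1 × 10⁴) infected with 100 TCID₅₀ of HIV-1 NL4-3 gp41 mutant virus with or without peptide at graded concentrations. Culture supernatants collected on day 4 postinfection and p24 antigen measured by ELISA. Percent inhibition and EC₅₀ calculated, triplicate, mean ± standard deviation. Fold change = EC₅₀ against each mutant divided by EC₅₀ against the D36G strain.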

[15] = test system: Human immunodeficiency virus 1; assay: Ratio of EC50 for T20-resistant HIV1 NL4-3 harboring gp41 D36G/V38A/N42D mutant infected in human MT2 cells to EC50 for T20-sensitive HIV1 NL4-3 harboring gp41 D36G mutant infected in human MT2 cells; format: functional
How it was run: as §2

[16] = test system: Human immunodeficiency virus 1; assay: Ratio of EC50 for T20-resistant HIV1 NL4-3 harboring gp41 D36G/N42T/N43K mutant infected in human MT2 cells to EC50 for T20-sensitive HIV1 NL4-3 harboring gp41 D36G mutant infected in human MT2 cells; format: functional
How it was run: as §2

[17] = test system: Human immunodeficiency virus 1; assay: Ratio of EC50 for T20-resistant HIV1 NL4-3 harboring gp41 D36G/V38E/N42S mutant infected in human MT2 cells to EC50 for T20-sensitive HIV1 NL4-3 harboring gp41 D36G mutant infected in human MT2 cells; format: functional
How it was run: as §2

[18] = test system: Human immunodeficiency virus 1; assay: Ratio of EC50 for T20-resistant HIV1 NL4-3 harboring gp41 D36G/V38A/N42T mutant infected in human MT2 cells to EC50 for T20-sensitive HIV1 NL4-3 harboring gp41 D36G mutant infected in human MT2 cells; format: functional
How it was run: as §2

Rattus norvegicus [19] = assay: AUC (0 to t) in rat at 4 mg/kg, iv administered as single dose; format: ADME, organism-based, Plasma; design: dose 4 mg/kg, route intravenous; conditions: in vivo
How it was run: (§3)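 Rats given one intravenous dose of 4 mg/kg. Peptide measured in plasma over time. Parameters (AUC(0−t), MRT(0−t), t1/2, Vd, Cmax) derived by model-independent analysis.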

[20] = Mean residence time in rat at 4 mg/kg, iv administered as single dose; format: ADME, organism-based; design: dose 4 mg/kg, route intravenous; conditions: in vivo
How it was run: as §3

Rattus norvegicus [21] = assay: Half life in rat at 4 mg/kg, iv at 4 mg/kg, iv administered as single dose; format: ADME, organism-based; conditions: in vivo
How it was run: as §3

[22] = Volume of distribution in rat at 4 mg/kg, iv administered as single dose; format: ADME, organism-based; design: dose 4 mg/kg, route intravenous; conditions: in vivo
How it was run: as §3

Rattus norvegicus [23] = assay: Cmax in rat at 4 mg/kg, iv administered as single dose; format: ADME, organism-based; design: dose 4 mg/kg, route intravenous; conditions: in vivo
How it was run: as §3

[24] = Half life in rat liver homogenate at 8 ug/ml; format: ADME, tissue-based
[25] = Half life of the compound at 8 ug/ml by proteinase K digestion assay; format: ADME
[26] = Half life in rat kidney homogenate at 8 ug/ml; format: ADME, tissue-based
[27] = target: GP41 (Human immunodeficiency virus 1) (UniProt Q76270); assay: Ratio of EC50 for HIV1 gp41-induced cell-cell fusion between viral envelope expressing human HL2/3 cells to CD4/CCR5 receptor expressing TZM-bl cells with wash out to EC50 for HIV1 gp41-induced cell-cell fusion between viral envelope expressing human HL2/3 cells to CD4/CCR5 receptor expressing TZM-bl cells; format: cell-based
How it was run: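 Peptides preincubated with TZM-bl cells at 37 °C for 1 h, with or without washing away unbound peptide. EC50 compared between washed and unwashed cells, giving the n-fold change. Triplicates, mean ± SD.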

[28] = test system: Human immunodeficiency virus 1; assay: Antiviral activity against HIV1 3B infected in human MT2 cells assessed as inhibition of viral entry compound treated at 100 nM at 1 hr post infection measured 3 to 4 days post infection by time-of-addition assay

## Cc1cn([C@H]2C[C@H](N=[N+]=[N-])[C@@H](CO)O2)c(=O)[nH]c1=O
[1]
  inhibition: Active

## C=CCOC(=O)[C@]12CCC(C)(C)C[C@H]1C1=CC[C@@H]3[C@@]4(C)CC[C@H](OC(=O)CCc5cn(CC(=O)NCCCC[C@H](NC(=O)CCNC(=O)[C@H](CC(C)C)NC(=O)[C@H](CC(C)C)NC(=O)[C@H](CCC(=O)O)NC(=O)[C@H](CCC(N)=O)NC(=O)[C@H](CCC(=O)O)NC(=O)[C@H](CC(N)=O)NC(=O)[C@H](CCCCN)NC(=O)[C@H](CCC(=O)O)NC(=O)[C@H](CCC(N)=O)NC(=O)[C@H](CCC(N)=O)NC(=O)[C@H](CC(N)=O)NC(=O)[C@H](CCC(N)=O)NC(=O)[C@H](CO)NC(=O)[C@H](CCC(=O)O)NC(=O)[C@H](CCC(=O)O)NC(=O)[C@@H](NC(=O)[C@H](CC(C)C)NC(=O)[C@H](CO)NC(=O)[C@H](Cc6cnc[nH]6)NC(=O)[C@@H](NC(=O)[C@H](CC(C)C)NC(=O)[C@H](CO)NC(=O)[C@@H](NC(=O)[C@H](Cc6ccc(O)cc6)NC(=O)[C@H](CC(N)=O)NC(=O)[C@H](CC(N)=O)NC(C)=O)[C@@H](C)O)[C@@H](C)CC)[C@@H](C)CC)C(N)=O)nn5)C(C)(C)[C@@H]4CC[C@@]3(C)[C@]1(C)CC2 (Ac-NNYTSLIHSLIEESQNQQEKNEQELL[βAla]K(X2)-NH2)
[2]
  solubility: 12.4 mg/mL (≈ 3.1 mM)
[3]
  EC50: 3.11 nM
[4]
  CC50 at 96 h: 8220 nM
[5]
  EC50: 0.271 nM
[6]
  selectivity ratio: 2640

## CCCc1cn(CC(=O)NCCC(=O)N[C@@H](CC(N)=O)C(=O)N[C@@H](CC(N)=O)C(=O)N[C@@H](Cc2ccc(O)cc2)C(=O)N[C@H](C(=O)N[C@@H](CO)C(=O)N[C@@H](CC(C)C)C(=O)N[C@H](C(=O)N[C@@H](Cc2cnc[nH]2)C(=O)N[C@@H](CO)C(=O)N[C@@H](CC(C)C)C(=O)N[C@H](C(=O)N[C@@H](CCC(=O)O)C(=O)N[C@@H](CCC(=O)O)C(=O)N[C@@H](CO)C(=O)N[C@@H](CCC(N)=O)C(=O)N[C@@H](CC(N)=O)C(=O)N[C@@H](CCC(N)=O)C(=O)N[C@@H](CCC(N)=O)C(=O)N[C@@H](CCC(=O)O)C(=O)N[C@@H](CCCCN)C(=O)N[C@@H](CC(N)=O)C(=O)N[C@@H](CCC(=O)O)C(=O)N[C@@H](CCC(N)=O)C(=O)N[C@@H](CCC(=O)O)C(=O)N[C@@H](CC(C)C)C(=O)N[C@@H](CC(C)C)C(N)=O)[C@@H](C)CC)[C@@H](C)CC)[C@@H](C)O)nn1 ({X11-βAla}-NNYTSLIHSLIEESQNQQEKNEQELL-NH2)
[7]
  inhibition: inactive

## C=CCOC(=O)[C@]12CC[C@@H](C(=C)C)[C@@H]1[C@H]1CC[C@@H]3[C@@]4(C)CC[C@H](OC(=O)CCc5cn(CC(=O)NCCCC[C@H](NC(=O)CCNC(=O)[C@H](CC(C)C)NC(=O)[C@H](CC(C)C)NC(=O)[C@H](CCC(=O)O)NC(=O)[C@H](CCC(N)=O)NC(=O)[C@H](CCC(=O)O)NC(=O)[C@H](CC(N)=O)NC(=O)[C@H](CCCCN)NC(=O)[C@H](CCC(=O)O)NC(=O)[C@H](CCC(N)=O)NC(=O)[C@H](CCC(N)=O)NC(=O)[C@H](CC(N)=O)NC(=O)[C@H](CCC(N)=O)NC(=O)[C@H](CO)NC(=O)[C@H](CCC(=O)O)NC(=O)[C@H](CCC(=O)O)NC(=O)[C@@H](NC(=O)[C@H](CC(C)C)NC(=O)[C@H](CO)NC(=O)[C@H](Cc6cnc[nH]6)NC(=O)[C@@H](NC(=O)[C@H](CC(C)C)NC(=O)[C@H](CO)NC(=O)[C@@H](NC(=O)[C@H](Cc6ccc(O)cc6)NC(=O)[C@H](CC(N)=O)NC(=O)[C@H](CC(N)=O)NC(C)=O)[C@@H](C)O)[C@@H](C)CC)[C@@H](C)CC)C(N)=O)nn5)C(C)(C)[C@@H]4CC[C@@]3(C)[C@]1(C)CC2 (Ac-NNYTSLIHSLIEESQNQQEKNEQELL[βAla]K(X1)-NH2)
[8]
  EC50: 29.2 nM
[9]
  EC50: 135 nM
[10]
  EC50: 34.4 nM
[11]
  EC50: 192 nM
[12]
  EC50: 322 nM
[13]
  EC50: 308 nM
[14]
  Ratio EC50: 4.6
[15]
  Ratio EC50: 1.2
[16]
  Ratio EC50: 6.5
[17]
  Ratio EC50: 11
[18]
  Ratio EC50: 10
Rattus norvegicus [19]
  AUCt: 101 µg·h/mL
[20]
  MRT: 191 min
Rattus norvegicus [21]
  t1/2: 188 min
[22]
  Vd: 0.17 L/kg
Rattus norvegicus [23]
  Cmax: 40400 ng/mL
[24]
  half-life at 8 ug/ml: 48.9 min
[25]
  half-life at 8 ug/ml: 54.3 min
[26]
  half-life at 8 ug/ml: 35.9 min
[2]
  solubility: 18.2 mg/mL (≈ 4.55 mM)
[3]
  EC50: 4.28 nM
[4]
  CC50 at 96 h: 14300 nM
[5]
  EC50: 6.9 nM
[6]
  selectivity ratio: 3350
[27]
  Ratio EC50: 11
[28]
  inhibition: Active
